The source made the active and inactive calls. The rule behind the calls is not given here.
Assays:
[1] = target: T1, Alpha-galactosidase A (Homo sapiens) (UniProt P06280); assay: Inhibition of human lysosomal alpha-galactosidase A at 1 mM using 4-methylumbelliferyl-alpha-D-galactopyranoside as substrate preincubated for 45 mins followed by substrate addition measured after 30 mins by fluorescence spectroscopic method relative to control
T1 sequence (whole entry): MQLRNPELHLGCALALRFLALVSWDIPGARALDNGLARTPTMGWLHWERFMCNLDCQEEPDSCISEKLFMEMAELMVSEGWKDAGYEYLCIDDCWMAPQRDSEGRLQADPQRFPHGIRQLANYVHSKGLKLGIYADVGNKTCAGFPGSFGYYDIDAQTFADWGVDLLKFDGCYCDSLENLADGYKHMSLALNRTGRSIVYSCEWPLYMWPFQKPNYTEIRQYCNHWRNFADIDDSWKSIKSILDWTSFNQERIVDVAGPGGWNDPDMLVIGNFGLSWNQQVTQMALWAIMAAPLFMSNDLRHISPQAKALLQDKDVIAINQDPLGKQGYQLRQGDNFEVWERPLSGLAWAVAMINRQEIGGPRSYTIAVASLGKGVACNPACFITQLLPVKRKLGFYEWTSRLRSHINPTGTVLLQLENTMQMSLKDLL
How it was run: (§1)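 Enzyme in 100 mM McIlvaine buffer pH 5.2 with 0.25% sodium taurocholate and 0.1% Triton X-100, with inhibitor. Preincubated at 0 °C for 45 min, then started with 3 mM 4-methylumbelliferyl glycoside substrate solution and incubated 30 min at 37 °C. Stopped with 400 mM glycine-NaOH pH 10.6. 4-Methylumbelliferone fluorescence read at ex 362/em 450 nm.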

[2] = target: Alpha-galactosidase (Coffea arabica, UniProt Q42656); assay: Inhibition of coffee beans alpha-galactosidase using p-nitrophenyl glycopyranoside preincubated for 5 mins followed by substrate addition measured after 20 mins by visible absorption spectroscopic method
Alpha-galactosidase, sequence (Q42656 whole entry): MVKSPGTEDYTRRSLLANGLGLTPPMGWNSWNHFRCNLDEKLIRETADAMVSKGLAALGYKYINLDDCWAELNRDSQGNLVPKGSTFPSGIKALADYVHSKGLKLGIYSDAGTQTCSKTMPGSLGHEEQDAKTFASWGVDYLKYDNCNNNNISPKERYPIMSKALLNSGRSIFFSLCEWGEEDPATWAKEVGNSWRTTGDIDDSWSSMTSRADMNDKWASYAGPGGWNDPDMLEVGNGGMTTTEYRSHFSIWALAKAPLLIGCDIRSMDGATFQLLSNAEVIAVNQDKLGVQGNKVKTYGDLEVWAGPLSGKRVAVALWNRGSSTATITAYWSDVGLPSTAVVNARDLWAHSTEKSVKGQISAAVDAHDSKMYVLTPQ
How it was run: (§2)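 IC50 determined only for compounds giving ≥80% inhibition at 1 mM, read from plots of % inhibition versus inhibitor concentration. p-Nitrophenyl glycopyranoside substrate (10 mM solution) at the enzyme's optimal pH, with 0.01–0.5 units/mL enzyme. 5 min rt preincubation with enzyme, then 20 min at 37 °C. Borate stop (pH 9.8), absorbance at 405 nm. Duplicates averaged.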

[3] = system: Prunus dulcis; assay: Inhibition of almond beta-glucosidase at 1 mM using p-nitrophenyl glycopyranoside preincubated for 5 mins followed by substrate addition measured after 20 mins by visible absorption spectroscopic method relative to control
How it was run: (§3)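 Test compound at 1 mM in well. Mix: 0.01–0.5 units/mL enzyme plus 10 mM p-nitrophenyl glycopyranoside (aqueous solution), buffered to the enzyme's optimal pH. Enzyme and inhibitor preincubated 5 min at rt. Substrate then added and incubated 20 min at 37 °C. Stopped with sodium borate (pH 9.8). p-Nitrophenolate read at 405 nm. Duplicates averaged.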

[4] = species: Bos taurus; assay: Inhibition of bovine liver beta-glucosidase at 1 mM using p-nitrophenyl glycopyranoside preincubated for 5 mins followed by substrate addition measured after 20 mins by visible absorption spectroscopic method relative to control; how it was run: as §3
[5] = target: T2, Beta-galactosidase (Bos taurus, UniProt Q58D55); assay: Inhibition of bovine liver beta-galactosidase using p-nitrophenyl glycopyranoside preincubated for 5 mins followed by substrate addition measured after 20 mins by visible absorption spectroscopic method; how it was run: as §2
T2 sequence (Q58D55 whole entry): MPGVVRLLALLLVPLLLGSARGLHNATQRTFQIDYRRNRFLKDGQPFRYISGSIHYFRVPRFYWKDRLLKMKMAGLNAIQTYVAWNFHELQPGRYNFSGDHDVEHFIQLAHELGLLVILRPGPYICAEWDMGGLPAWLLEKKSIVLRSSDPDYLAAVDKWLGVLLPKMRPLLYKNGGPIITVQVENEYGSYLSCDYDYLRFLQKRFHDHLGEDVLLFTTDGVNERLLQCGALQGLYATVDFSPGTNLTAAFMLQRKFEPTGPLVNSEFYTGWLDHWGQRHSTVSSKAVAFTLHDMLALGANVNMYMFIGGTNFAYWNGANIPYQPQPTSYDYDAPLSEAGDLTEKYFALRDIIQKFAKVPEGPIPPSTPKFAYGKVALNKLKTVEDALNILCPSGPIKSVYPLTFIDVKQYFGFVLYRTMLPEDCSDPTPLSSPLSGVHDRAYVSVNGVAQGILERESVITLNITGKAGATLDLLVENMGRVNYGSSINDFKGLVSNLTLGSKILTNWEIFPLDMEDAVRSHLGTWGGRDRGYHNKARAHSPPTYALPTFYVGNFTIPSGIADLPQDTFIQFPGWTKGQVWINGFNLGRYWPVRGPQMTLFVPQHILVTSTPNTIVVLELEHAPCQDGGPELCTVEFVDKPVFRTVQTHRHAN

[6] = target: Alpha-galactosidase (Coffea arabica) (UniProt Q42656); assay: Inhibition of coffee beans alpha-galactosidase at 50 uM using p-nitrophenyl glycopyranoside preincubated for 5 mins followed by substrate addition measured after 20 mins by visible absorption spectroscopic method relative to control
Alpha-galactosidase (Coffea arabica), sequence (Q42656 16-378 limits assumed): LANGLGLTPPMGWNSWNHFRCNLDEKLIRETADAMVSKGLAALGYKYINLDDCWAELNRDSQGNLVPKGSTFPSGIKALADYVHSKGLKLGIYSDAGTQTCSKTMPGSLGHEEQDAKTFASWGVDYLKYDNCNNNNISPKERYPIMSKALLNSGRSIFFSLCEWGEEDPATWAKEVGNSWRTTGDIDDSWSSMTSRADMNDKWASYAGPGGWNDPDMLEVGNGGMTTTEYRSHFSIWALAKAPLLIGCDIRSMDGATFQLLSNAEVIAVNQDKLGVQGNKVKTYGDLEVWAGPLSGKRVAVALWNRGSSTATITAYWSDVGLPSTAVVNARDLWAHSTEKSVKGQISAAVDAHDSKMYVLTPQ
How it was run: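 Crude triazoles from in situ CuAAC (ascorbate/CuSO4, 24 h rt, water-diluted) were screened at 50 μM per well, assuming full conversion. Enzyme was coffee bean α-galactosidase at pH 6, 37 °C, with p-nitrophenyl glycoside substrate and 405 nm read-out. Blanks of CuSO4, ascorbate and each alkyne were run.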

[7] = target: T3, Lysosomal acid glucosylceramidase (Homo sapiens, UniProt P04062); assay: Inhibition of human lysosomal beta-glucocerebrosidase using 4-methylumbelliferyl-beta-D-glucopyranoside as substrate preincubated for 45 mins followed by substrate addition measured after 30 mins by fluorescence spectroscopic method; how it was run: as §1
T3 sequence (P04062 whole entry): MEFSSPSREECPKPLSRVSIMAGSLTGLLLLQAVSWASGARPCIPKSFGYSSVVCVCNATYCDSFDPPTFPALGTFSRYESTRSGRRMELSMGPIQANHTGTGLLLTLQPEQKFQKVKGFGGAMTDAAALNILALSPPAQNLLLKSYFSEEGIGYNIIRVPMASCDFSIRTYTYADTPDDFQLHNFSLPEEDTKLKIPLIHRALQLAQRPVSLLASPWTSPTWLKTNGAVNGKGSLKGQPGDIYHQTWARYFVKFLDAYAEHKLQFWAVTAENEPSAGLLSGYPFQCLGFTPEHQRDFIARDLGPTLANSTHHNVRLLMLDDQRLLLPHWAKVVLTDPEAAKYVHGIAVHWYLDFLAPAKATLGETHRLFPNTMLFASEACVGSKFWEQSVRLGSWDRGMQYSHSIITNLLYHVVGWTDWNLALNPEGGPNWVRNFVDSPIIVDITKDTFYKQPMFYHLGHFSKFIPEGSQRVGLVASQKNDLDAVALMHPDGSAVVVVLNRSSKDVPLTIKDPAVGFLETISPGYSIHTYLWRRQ

[8] = Selectivity ratio of IC50 for human lysosomal alpha-galactosidase A to IC50 for coffee beans alpha-galactosidase
[9] = target: T4, Alpha-mannosidase (Canavalia ensiformis) (UniProt C0HJB3); assay: Inhibition of jack bean alpha-mannosidase at 1 mM using p-nitrophenyl glycopyranoside preincubated for 5 mins followed by substrate addition measured after 20 mins by visible absorption spectroscopic method relative to control; how it was run: as §3
T4 sequence (whole entry): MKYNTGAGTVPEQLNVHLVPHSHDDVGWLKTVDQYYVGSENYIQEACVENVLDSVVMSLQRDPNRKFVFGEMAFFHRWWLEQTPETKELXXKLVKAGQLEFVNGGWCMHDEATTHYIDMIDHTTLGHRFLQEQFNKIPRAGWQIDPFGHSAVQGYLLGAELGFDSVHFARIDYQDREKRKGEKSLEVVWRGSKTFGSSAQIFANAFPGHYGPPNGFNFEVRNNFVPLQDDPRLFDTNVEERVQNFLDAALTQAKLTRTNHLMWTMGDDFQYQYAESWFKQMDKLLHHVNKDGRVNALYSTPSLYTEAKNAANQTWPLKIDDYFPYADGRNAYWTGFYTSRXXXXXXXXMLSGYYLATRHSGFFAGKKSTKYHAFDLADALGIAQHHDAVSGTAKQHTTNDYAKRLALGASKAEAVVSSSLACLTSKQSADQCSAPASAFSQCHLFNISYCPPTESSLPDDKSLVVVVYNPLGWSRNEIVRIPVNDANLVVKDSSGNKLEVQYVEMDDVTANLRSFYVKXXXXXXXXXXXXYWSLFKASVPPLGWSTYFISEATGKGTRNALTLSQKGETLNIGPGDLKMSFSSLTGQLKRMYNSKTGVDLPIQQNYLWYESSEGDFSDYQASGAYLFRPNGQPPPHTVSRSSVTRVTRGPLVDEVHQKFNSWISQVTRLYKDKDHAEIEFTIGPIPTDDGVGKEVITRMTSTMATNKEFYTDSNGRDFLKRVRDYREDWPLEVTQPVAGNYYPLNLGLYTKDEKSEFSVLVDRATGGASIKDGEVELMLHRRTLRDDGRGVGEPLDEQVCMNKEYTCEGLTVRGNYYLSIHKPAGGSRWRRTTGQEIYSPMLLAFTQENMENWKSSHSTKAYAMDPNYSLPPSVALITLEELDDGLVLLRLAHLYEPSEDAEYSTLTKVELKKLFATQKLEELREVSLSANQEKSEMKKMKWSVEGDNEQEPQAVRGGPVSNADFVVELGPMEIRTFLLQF

[10] = system: Canavalia ensiformis; assay: Inhibition of jack bean beta-N-acetylglucosaminidase at 1 mM using p-nitrophenyl glycopyranoside preincubated for 5 mins followed by substrate addition measured after 20 mins by visible absorption spectroscopic method relative to control; how it was run: as §3
[11] = Inhibition of almond beta-glucosidase using p-nitrophenyl glycopyranoside preincubated for 5 mins followed by substrate addition measured after 20 mins by visible absorption spectroscopic method; set-up: species or system Prunus dulcis; how it was run: as §2
[12] = system: Oryza sativa; assay: Inhibition of rice alpha-glucosidase at 1 mM using p-nitrophenyl glycopyranoside preincubated for 5 mins followed by substrate addition measured after 20 mins by visible absorption spectroscopic method relative to control; how it was run: as §3
[13] = system: Aspergillus niger; assay: Inhibition of Aspergillus niger amyloglucosidase at 1 mM using p-nitrophenyl glycopyranoside preincubated for 5 mins followed by substrate addition measured after 20 mins by visible absorption spectroscopic method relative to control; how it was run: as §3
[14] = system: Cornu aspersum; assay: Inhibition of snail beta-mannosidase at 1 mM using p-nitrophenyl glycopyranoside preincubated for 5 mins followed by substrate addition measured after 20 mins by visible absorption spectroscopic method relative to control; how it was run: as §3
[15] = system: Saccharomyces cerevisiae; assay: Inhibition of yeast alpha glucosidase at 1 mM using p-nitrophenyl glycopyranoside preincubated for 5 mins followed by substrate addition measured after 20 mins by visible absorption spectroscopic method relative to control; how it was run: as §3
[16] = target: Beta-galactosidase (Escherichia coli) (UniProt Q8VNN2); assay: Inhibition of Escherichia coli beta-galactosidase at 1 mM using p-nitrophenyl glycopyranoside preincubated for 5 mins followed by substrate addition measured after 20 mins by visible absorption spectroscopic method relative to control; how it was run: as §3
Beta-galactosidase (Escherichia coli), sequence (Q8VNN2 whole entry, looked up): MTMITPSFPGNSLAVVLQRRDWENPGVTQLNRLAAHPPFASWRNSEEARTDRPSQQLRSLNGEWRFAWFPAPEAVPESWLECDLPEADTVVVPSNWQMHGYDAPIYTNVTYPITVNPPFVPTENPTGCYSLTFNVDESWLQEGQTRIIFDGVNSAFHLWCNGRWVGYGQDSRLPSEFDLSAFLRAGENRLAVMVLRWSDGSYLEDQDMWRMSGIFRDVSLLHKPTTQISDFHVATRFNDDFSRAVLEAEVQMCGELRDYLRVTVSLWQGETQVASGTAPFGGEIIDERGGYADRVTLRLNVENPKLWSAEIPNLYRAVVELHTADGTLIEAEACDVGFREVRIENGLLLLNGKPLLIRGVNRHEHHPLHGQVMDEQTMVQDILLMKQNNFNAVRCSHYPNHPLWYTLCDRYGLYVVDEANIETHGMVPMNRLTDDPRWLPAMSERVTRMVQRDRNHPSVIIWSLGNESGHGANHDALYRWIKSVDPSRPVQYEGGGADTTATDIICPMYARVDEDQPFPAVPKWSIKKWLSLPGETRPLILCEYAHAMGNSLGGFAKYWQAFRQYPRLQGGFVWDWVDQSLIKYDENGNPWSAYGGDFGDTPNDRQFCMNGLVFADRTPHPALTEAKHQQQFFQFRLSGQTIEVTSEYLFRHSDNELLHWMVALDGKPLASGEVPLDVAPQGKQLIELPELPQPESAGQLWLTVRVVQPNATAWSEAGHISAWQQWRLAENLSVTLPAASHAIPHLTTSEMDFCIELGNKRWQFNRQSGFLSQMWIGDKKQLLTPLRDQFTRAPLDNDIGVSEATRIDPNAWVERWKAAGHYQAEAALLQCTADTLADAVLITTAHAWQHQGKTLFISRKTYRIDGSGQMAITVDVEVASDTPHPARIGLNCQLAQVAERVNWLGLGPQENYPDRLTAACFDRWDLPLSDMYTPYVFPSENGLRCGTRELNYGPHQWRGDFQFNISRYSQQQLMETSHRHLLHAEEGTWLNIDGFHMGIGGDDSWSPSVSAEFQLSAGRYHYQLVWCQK

[17] = species: Bos taurus; assay: Inhibition of bovine kidney alpha-L-fucosidase at 1 mM using p-nitrophenyl glycopyranoside preincubated for 5 mins followed by substrate addition measured after 20 mins by visible absorption spectroscopic method relative to control; how it was run: as §3
[18] = target: T5, Beta-galactosidase (Aspergillus oryzae) (UniProt B7VU80); assay: Inhibition of Aspergillus oryzae beta-galactosidase at 1 mM using p-nitrophenyl glycopyranoside preincubated for 5 mins followed by substrate addition measured after 20 mins by visible absorption spectroscopic method relative to control; how it was run: as §3
T5 sequence (whole entry): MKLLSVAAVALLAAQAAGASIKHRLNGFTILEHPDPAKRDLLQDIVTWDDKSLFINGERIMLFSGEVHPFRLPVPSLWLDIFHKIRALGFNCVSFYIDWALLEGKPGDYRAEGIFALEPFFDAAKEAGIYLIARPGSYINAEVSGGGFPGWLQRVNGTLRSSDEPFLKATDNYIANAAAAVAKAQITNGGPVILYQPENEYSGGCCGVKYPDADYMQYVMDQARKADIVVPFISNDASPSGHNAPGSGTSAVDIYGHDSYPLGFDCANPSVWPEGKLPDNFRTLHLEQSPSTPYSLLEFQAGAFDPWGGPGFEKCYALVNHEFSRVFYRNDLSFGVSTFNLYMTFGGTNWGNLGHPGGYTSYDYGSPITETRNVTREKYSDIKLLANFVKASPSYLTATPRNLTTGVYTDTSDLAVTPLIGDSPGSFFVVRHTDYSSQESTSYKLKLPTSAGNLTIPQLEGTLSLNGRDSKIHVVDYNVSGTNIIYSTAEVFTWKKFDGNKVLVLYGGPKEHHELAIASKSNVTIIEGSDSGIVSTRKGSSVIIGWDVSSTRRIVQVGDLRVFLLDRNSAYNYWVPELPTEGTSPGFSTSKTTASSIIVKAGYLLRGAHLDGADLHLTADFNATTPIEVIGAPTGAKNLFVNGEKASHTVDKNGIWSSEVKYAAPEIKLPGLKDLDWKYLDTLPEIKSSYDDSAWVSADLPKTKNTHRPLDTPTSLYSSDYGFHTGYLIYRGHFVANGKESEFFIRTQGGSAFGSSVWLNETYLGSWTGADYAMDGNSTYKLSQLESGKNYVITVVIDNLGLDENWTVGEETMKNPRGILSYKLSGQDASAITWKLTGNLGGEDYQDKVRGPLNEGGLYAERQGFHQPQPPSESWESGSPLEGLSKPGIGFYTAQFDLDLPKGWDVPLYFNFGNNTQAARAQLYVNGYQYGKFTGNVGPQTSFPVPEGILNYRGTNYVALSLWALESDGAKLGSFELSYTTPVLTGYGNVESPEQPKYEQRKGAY

[19] = target: Alpha-galactosidase (Coffea arabica) (UniProt Q42656); assay: Inhibition of coffee beans alpha-galactosidase at 1 mM using p-nitrophenyl glycopyranoside preincubated for 5 mins followed by substrate addition measured after 20 mins by visible absorption spectroscopic method relative to control; how it was run: as §3

inhibition [1] [%] | IC50 [2] [µM] | inhibition [3] [%] | inhibition [4] [%] | IC50 [5] [µM] | inhibition [6] [%] | IC50 [7] [µM] | Ratio IC50 [8] | inhibition [9] | inhibition [10] | IC50 [11] [µM] | inhibition [12] | inhibition [13] | inhibition [14] | inhibition [15] | inhibition [16] [%] | inhibition [17] [%] | inhibition [18] [%] | inhibition [19] [%] | Structure (SMILES)
< 50 | 17 | < 50 | < 50 | 42 | 64 | 19 | 10 | – | – | – | – | – | – | – | – | – | – | – | COc1ccc2cc(-c3cn(C[C@H]4NC[C@@H](O)[C@H]4O)nn3)ccc2c1
– | 107 | 96 | – | – | – | – | – | inactive | inactive | 11 | inactive | inactive | inactive | inactive | 60 | 49 | 78 | 89 | O[C@@H]1[C@H](O)CN[C@@H]1CCn1cc(-c2ccccc2)nn1

Reference: ChEMBL document CHEMBL4190262, “Tuning of β-glucosidase and α-galactosidase inhibition by generation and in situ screening of a library of pyrrolidine-triazole hybrid molecules” (Eur J Med Chem, 2017)
